Results taken from publication PMC3861362 (Clinical Pharmacology : Advances and Applications, 2013).
Entries after “also recorded” stand apart in the source; their conditions may differ. Like-named read-outs stand apart in the source and are kept apart here.

How the values were obtained:
[1] = tested on: breast cancer resistance protein; conditions: cited from earlier work
[2] = cited from earlier work
[3] = type: in vivo, human (healthy Chinese subjects)
Procedure, shortened: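 Dosing was 10 mg once on day 1, then 10 mg twice daily for 6 d, ending with the morning dose on day 9. Subjects were confined to the facility throughout and monitored for adverse events, with physical examinations, vital signs, ECGs and clinical laboratory tests.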

CYP3A4 = conditions: minor contribution from other CYP enzymes; cited from earlier work
[4] = type: in vivo, human (healthy Chinese subjects); conditions: for CL renal: plasma and urine, CLR
bovine factor Xa = bovine factor Xa (Bos taurus, UniProt P00743); assay: Plasma anti-Xa activity by chromogenic assay after apixaban dosing; type: in vivo
P-glycoprotein = conditions: cited from earlier work
[5] = multiple doses 10 mg twice daily, one of twelve subjects

Sequence of bovine factor Xa (P00743 234-492 limits assumed): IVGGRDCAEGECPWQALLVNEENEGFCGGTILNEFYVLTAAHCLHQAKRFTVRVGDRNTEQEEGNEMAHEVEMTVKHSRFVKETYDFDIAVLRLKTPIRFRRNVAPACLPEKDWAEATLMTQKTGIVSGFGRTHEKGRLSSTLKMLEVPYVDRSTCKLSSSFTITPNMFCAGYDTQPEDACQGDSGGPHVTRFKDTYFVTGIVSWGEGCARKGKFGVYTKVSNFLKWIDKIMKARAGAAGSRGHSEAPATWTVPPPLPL
Sequence of bovine factor Xa (P00743 41-180 partner limits assumed): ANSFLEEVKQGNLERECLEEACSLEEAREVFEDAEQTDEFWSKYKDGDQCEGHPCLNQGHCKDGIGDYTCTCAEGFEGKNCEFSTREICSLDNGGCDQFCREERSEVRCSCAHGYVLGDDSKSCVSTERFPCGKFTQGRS

Structure (SMILES): COc1ccc(-n2nc(C(N)=O)c3c2C(=O)N(c2ccc(N4CCCCC4=O)cc2)CC3)cc1 [apixaban]
- breast cancer resistance protein substrate [1]: substrate
- CLR ([2]; Japanese and non-Asian subjects, ref previous studies): 0.49 to 1.07 L/h
- oral bioavailability [2]: ~ 50%
- share of total clearance via the kidneys [2]: 27%
- mean elimination t½ ([2]; healthy Western subjects): approximately 12 hours
- share of dose undergoing oxidative metabolism ([2]; oral administration): ~ 25%
- time to Cmax after oral administration ([2]; oral administration): ~ 3 hours
- time to Cmax ([2]; white and Japanese subjects): 2 to 4 h
- severity of adverse events after multiple-dose administration ([3]; 10 mg twice daily): mild
- overall safety and tolerability ([3]; healthy Chinese subjects, 10 mg single and twice-daily doses): safe and well tolerated
- subjects with elevated alanine aminotransferase (ALT) [3, 5]: 8%
- subjects with microscopic hematuria [3, 5]: 8%
- subjects with positive fecal blood [3, 5]: 8%
- adverse events after single dose ([3]; single-dose apixaban 10 mg): No adverse events
- changes in vital signs, physical examinations, or ECGs ([3]; whole study): No clinically significant changes
- deaths, serious adverse events, discontinuations, bleeding-related adverse events ([3]; whole study, 10 mg single and twice-daily doses, n=12): no bleeding-related adverse events reported; also recorded: no deaths, other serious adverse events, adverse events leading to discontinuation, or clinically significant bleeding-related adverse events
- enzyme mediating oxidative metabolism (CYP3A4): primarily mediated via CYP3A4
- CL renal ([4]; human, oral, 10 mg, Mean (SD), multiple doses 10 mg twice daily, day 9, n=12): 20 mL/min
- CL renal ([4]; human, po, 10 mg, Mean (SD), single 10 mg oral dose, day 1, n=12): 19.5 mL/min
- Tmax ([4]; human, plasma, oral, 10 mg, Tmax, Median (min, max), multiple doses 10 mg twice daily, day 9, n=12): 3.5 h
- half-life ([4]; human, plasma, oral, 10 mg, t½, Mean (SD), multiple doses 10 mg twice daily, day 9, n=12): 648 min
- AUC(0-inf) ([4]; human, plasma, po, 10 mg): 2310 ng·h/mL
- AUC(0-t) ([4]; human, plasma, po, 10 mg): 2270 ng·h/mL
- Cmax ([4]; human, plasma, po, 10 mg): 234 ng/mL
- time at which steady-state conditions were achieved ([4]; multiple doses 10 mg twice daily): by the third day of multiple-dose administration
- t½, Mean (SD) ([4]; single 10 mg oral dose, day 1, n=12): 11.4 (3.6) hours
- maximum anti-Xa activity, mean (SD) (bovine factor Xa; day 9, at 3 hours (peak apixaban concentration), 10 mg twice daily, low-molecular-weight heparin units): 5.57 (SD, 1.54) IU/mL
- minimum anti-Xa activity, mean (SD) (bovine factor Xa; day 9, at 12 hours (trough apixaban concentration), 10 mg twice daily, low-molecular-weight heparin units): 1.94 (SD, 0.54) IU/mL
- relationship between anti-Xa activity and plasma apixaban concentration (bovine factor Xa; single and multiple doses): appears to be linear; also recorded: direct linear relationship
- P-glycoprotein substrate (P-glycoprotein): substrate
